In ChEMBL document CHEMBL1250465, “A new metabotropic glutamate receptor agonist with in vivo anti-allodynic activity” (Bioorg Med Chem, 2010) one finds Activity, IC50 and EC50 data, which are given here for 3 compounds.

Activity calls are given as the source filed them.

Assay [1] concerns Rattus norvegicus. Nature of the assay: Antiallodynic activity against von Frey hair mechanically stimulated neuropathic pain in Sprague-Dawley rat assessed as increase of response threshold at 500 nmol dosed intrathecally after 3 hrs relative to control. Type of assay: functional. The method, boiled down:
(§1)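 Male Sprague-Dawley rats with chronic constriction injury of the left sciatic nerve, dosed 16 days after surgery. Intrathecal dosing under isoflurane, with vehicle as control. Blinded von Frey testing of both hind paws before dosing and at 1, 3 and 24 h. 50% withdrawal threshold in g from a Gaussian integral psychometric fit by maximum likelihood; n = 6.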

Assay [2] can be described thus: Displacement of [3H]AMPA from AMPA receptor in Sprague-Dawley rat brain synaptic membranes after 30 mins. Type of assay: cell membranes, Membrane. The method, boiled down:
(§2)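 Adult male Sprague-Dawley rat cortex synaptic membranes, washed four times in ice-cold pH 7.4 buffer at about 0.4–0.5 mg protein/mL. AMPA: 5 nM [3H]AMPA in 30 mM Tris-HCl/2.5 mM CaCl2 with 100 mM KSCN. Kainate: 5 nM [3H]KAIN in 50 mM Tris-HCl. NMDA: 2 nM [3H]CGP39653 in 50 mM Tris-HCl/2.5 mM CaCl2. Nonspecific binding set with 1 mM (S)-Glu.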

The target in assay [3] is Metabotropic glutamate receptor 1 (Homo sapiens, UniProt Q13255). Nature of the assay: Agonist activity at mGlu1 receptor expressed in CHO cells assessed as myo-[2-3H]Inositol turnover by scintillation counting. Type of assay: functional, cell-based. The method, boiled down:
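CHO cells stably expressing receptor, washed with DPBS, preincubated 30 min at 37 °C in HBSS with 20 mM HEPES, 1 mM CaCl2, 1 mM MgCl2, 0.85 mg/mL LiCl, pH 7.4; compound added for 30 min at 37 °C. Stopped with ice-cold 10 mM formic acid, 30 min at 4 °C. [3H]IP measured with yttrium silicate SPA beads; counts per minute read.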

The target in assay [4] is T1, Metabotropic glutamate receptor 2 (Homo sapiens, UniProt Q14416). Nature of the assay: Agonist activity at mGlu2 receptor expressed in CHO cells assessed as inhibition of forskolin-induced increase of cAMP level. Format: functional, cell-based. Put shortly: (§3)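 CHO cells grown in DMEM GlutaMAX-I, 10% dialyzed FBS, 2.5 g/L L-proline, seeded 26,000/well 24 h before. After a 20 min, 37 °C preincubation in DPBS with 1 mM CaCl2, 1 mM MgCl2, 1 mM IBMX, compound plus 25 µM forskolin was given for 10 min at 37 °C. Stopped with ice-cold sodium acetate pH 6.2, 0.1% Triton X-100, 0.1 mM IBMX; cAMP by radioimmunoassay.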
T1 sequence (Q14416 whole entry): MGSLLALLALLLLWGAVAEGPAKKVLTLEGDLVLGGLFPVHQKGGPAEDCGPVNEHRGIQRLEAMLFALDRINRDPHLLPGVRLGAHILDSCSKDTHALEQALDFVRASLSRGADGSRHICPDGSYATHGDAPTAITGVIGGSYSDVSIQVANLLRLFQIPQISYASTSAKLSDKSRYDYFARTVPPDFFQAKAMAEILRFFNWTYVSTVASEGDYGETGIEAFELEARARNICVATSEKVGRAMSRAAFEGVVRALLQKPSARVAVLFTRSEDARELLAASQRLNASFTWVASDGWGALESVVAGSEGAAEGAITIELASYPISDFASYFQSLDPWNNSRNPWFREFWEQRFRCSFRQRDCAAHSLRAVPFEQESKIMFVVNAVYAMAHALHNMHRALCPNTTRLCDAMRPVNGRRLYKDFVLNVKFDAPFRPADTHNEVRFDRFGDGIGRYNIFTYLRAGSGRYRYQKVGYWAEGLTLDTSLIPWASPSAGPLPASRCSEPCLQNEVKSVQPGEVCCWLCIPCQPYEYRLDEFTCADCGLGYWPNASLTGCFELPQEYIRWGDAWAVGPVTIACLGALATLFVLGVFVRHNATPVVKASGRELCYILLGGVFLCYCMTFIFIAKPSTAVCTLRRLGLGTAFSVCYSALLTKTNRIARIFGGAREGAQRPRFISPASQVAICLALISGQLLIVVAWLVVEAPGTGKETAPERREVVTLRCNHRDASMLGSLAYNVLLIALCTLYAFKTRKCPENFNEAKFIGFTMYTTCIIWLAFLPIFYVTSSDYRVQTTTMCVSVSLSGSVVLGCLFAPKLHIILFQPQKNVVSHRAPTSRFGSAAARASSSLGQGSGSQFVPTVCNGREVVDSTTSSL

The subject of assay [5] is Rattus norvegicus. Nature of the assay: Antiallodynic activity against von Frey hair mechanically stimulated neuropathic pain in intrathecally dosed Sprague-Dawley rat assessed as increase of response threshold after 3 hrs. Type of assay: functional, organism-based. The method, boiled down:
as §1

For assay [6], the system named is Rattus norvegicus. Nature of the assay: Antiallodynic activity against von Frey hair mechanically stimulated neuropathic pain in Sprague-Dawley rat assessed as increase of response threshold at 250 nmol dosed intrathecally after 24 hrs relative to control. Type of assay: functional. The following applies: in the assay text read “after 3 hrs” for “after 24 hrs”. Put shortly:
as §1

In assay [7] the target is Metabotropic glutamate receptor 4 (Homo sapiens, UniProt Q14833). Nature of the assay: Agonist activity at mGlu4 receptor expressed in CHO cells assessed as inhibition of forskolin-induced increase of cAMP level. Format: functional, cell-based. Put shortly: as §3
Sequence of Metabotropic glutamate receptor 4 (Q14833 whole entry): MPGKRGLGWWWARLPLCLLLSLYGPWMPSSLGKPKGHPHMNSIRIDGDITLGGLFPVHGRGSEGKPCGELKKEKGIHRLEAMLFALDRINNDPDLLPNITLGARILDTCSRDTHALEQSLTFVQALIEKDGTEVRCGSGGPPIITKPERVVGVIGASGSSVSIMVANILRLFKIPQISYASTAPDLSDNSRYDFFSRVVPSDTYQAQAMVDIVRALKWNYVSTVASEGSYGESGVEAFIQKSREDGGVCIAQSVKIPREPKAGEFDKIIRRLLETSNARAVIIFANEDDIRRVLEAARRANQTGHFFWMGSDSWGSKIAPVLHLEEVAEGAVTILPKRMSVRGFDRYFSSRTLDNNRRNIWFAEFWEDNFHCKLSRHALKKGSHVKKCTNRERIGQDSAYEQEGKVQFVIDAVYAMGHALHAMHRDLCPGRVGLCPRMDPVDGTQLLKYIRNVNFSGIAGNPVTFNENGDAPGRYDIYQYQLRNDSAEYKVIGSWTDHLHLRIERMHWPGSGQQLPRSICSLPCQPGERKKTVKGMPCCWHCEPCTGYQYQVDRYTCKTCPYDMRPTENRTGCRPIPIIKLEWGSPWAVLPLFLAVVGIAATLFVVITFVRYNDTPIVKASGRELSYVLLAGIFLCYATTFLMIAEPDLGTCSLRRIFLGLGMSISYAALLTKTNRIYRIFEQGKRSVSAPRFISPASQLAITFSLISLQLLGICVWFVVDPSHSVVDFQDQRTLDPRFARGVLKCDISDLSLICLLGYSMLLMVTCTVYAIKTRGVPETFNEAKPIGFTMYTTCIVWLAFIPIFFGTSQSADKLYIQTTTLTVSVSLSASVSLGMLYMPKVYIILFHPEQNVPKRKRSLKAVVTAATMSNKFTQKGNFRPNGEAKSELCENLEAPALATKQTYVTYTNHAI
Assay [8] has as its system Rattus norvegicus. Nature of the assay: Antiallodynic activity against von Frey hair mechanically stimulated neuropathic pain in Sprague-Dawley rat assessed as increase of response threshold at 50 nmol dosed intrathecally after 24 hrs relative to control. Format: functional. Conditions: in the assay text read “after 3 hrs” for “after 24 hrs”. Put shortly: as §1
Assay [9] deals with Rattus norvegicus. Nature of the assay: Antiallodynic activity against von Frey hair mechanically stimulated neuropathic pain in Sprague-Dawley rat assessed as increase of response threshold at 500 nmol dosed intrathecally after 1 hr. Type of assay: functional, organism-based. The method, boiled down: as §1
Assay [10] has as its system Rattus norvegicus. Nature of the assay: Antiallodynic activity against von Frey hair mechanically stimulated neuropathic pain in Sprague-Dawley rat assessed as increase of response threshold at 500 nmol dosed intrathecally after 24 hrs. Type of assay: functional, organism-based. Put shortly:
as §1

Assay [11] is described as follows: Displacement of [3H]KAIN from kainate receptor in Sprague-Dawley rat brain synaptic membranes after 60 mins. Type of assay: cell membranes, Membrane. The method, boiled down: as §2
A further assay deals with Glutamate NMDA receptor. Nature of the assay: Displacement of [3H]CGP39653 from NMDA receptor in Sprague-Dawley rat brain synaptic membranes after 60 mins. Format: cell membranes, Membrane. The method, boiled down: as §2
For assay [12], the target named is T1, Metabotropic glutamate receptor 2. Nature of the assay: Antagonist activity at mGlu2 receptor expressed in CHO cells assessed as increase of cAMP level. Format: functional, cell-based.

Sequence of Metabotropic glutamate receptor 1 (Q13255 whole entry): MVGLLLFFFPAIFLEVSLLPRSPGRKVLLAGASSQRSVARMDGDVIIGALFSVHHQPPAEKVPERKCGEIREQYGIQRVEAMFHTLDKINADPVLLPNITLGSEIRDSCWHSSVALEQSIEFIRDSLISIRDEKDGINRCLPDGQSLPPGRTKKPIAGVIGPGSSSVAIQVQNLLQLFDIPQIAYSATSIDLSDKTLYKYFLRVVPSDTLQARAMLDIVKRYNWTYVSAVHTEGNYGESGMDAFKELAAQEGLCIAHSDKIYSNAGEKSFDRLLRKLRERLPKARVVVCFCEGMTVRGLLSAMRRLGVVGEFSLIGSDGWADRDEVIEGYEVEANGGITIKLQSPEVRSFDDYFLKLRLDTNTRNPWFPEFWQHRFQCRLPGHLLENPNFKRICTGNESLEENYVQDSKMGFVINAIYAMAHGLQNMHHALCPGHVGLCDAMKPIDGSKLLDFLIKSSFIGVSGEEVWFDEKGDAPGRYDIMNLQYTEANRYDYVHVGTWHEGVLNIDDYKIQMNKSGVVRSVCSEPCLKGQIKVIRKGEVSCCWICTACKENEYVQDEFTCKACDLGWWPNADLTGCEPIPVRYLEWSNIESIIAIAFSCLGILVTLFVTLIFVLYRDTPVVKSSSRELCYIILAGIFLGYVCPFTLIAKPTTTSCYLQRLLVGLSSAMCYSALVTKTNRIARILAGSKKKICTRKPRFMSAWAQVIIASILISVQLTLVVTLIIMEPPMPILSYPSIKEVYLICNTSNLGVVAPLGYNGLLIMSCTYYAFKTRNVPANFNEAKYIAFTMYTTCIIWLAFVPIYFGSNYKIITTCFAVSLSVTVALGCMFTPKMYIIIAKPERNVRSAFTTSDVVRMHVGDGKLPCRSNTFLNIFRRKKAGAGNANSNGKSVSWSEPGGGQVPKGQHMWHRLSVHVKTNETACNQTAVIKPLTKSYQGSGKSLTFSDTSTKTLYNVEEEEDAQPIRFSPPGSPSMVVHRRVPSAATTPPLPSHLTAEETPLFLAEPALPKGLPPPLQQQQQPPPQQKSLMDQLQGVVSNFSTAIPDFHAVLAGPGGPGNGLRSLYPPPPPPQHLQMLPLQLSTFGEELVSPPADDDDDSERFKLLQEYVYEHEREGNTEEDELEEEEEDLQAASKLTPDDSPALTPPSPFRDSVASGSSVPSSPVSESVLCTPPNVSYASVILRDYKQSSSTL

In the case of `N[C@H](C(=O)O)[C@@H]1[C@@H](C(=O)O)[C@@H]1C1CC1` (racemic), the Activity with Rattus norvegicus [1] is 10 g; in the assay with Rattus norvegicus [5], “Dose-dependent effect”; in the assay on Rattus norvegicus [6], 7.5 g; in the assay with Rattus norvegicus [8] it was 5 g. The IC50 (in [2]; in assay [11]; at Glutamate NMDA receptor) was above 100 µM in each case. Besides, the EC50 in assay [3] is above 100 µM; in assay [4], 0.05 µM; in [7] it was above 100 µM. Besides, the outcome in the assay with Rattus norvegicus [9] was Active. Moreover, the result with Rattus norvegicus [10] was inactive.
As for `N[C@H](C(=O)O)[C@@H]1[C@@H](C(=O)O)[C@@H]1C1CCCCC1` (racemic), the concentration for half-maximal inhibition (IC50) in assay [2] is above 100 µM; in assay [12], 62 µM; in assay [11], above 100 µM; at Glutamate NMDA receptor, above 100 µM. Also, the EC50 in [3] and in assay [7] was above 100 µM throughout.
For the compound `C[C@H]1[C@H](C(=O)O)[C@H]1[C@H](N)C(=O)O` (racemic), the EC50 is above 100 µM in [3], 0.01 µM in assay [4] and above 100 µM in assay [7].
